This is an account of results in ChEMBL document CHEMBL1122395, “Tetracyclic chromophoric analogues of actinomycin D: synthesis, structure elucidation and interconvertibility from one form to another, antitumor activity, and structure-activity relationships” (1983).

As usually defined, the ΔTm is the change in melting temperature against a reference sample. As usually defined, the ILS is the gain in survival time of treated over control animals, in per cent. The low end stands for a small benefit in survival, the high end for a large benefit in survival.

For one test, the system named is Nucleic Acid. As to the kind of experiment: (§1) Melting temperature of DNA-drug complex minus melting temperature of purified calf-thymus DNA. The test is classed as functional. The following applies: Bos taurus. Put shortly: (§2)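 Calf-thymus DNA, purified. ΔTm is the Tm of the DNA-drug complex minus the Tm of DNA alone. Medium was 0.01 M phosphate buffer, pH 7.0, with EDTA.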

The test system of test [1] is P388. In words: Percent increase in life span observed in P-388 cells infected male CDF1 hybrid mice after intraperitoneal administration at 1200 ug/kg optimal dose. The test is classed as functional, Mus musculus. Put shortly:
(§3)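 Male CDF1 mice, seven per group, given 10^6 P388 cells ip on day 0. Drugs were given ip in 10% Me2SO-saline on days 1, 5 and 9, with solutions kept at 0-4 °C, protected from light and checked for homogeneity by HPLC. A range of doses was run and the optimal nontoxic dose reported. Read-outs were median survival time, percent increase in life span, and cures (over-60-day survivors, average of two experiments).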

Test [2] relates to P388. In words: Median survival time observed in P-388 cells infected male CDF1 hybrid mice after intraperitoneal administration at 1200 ug/kg optimal dose. The test is classed as functional, Mus musculus. Put shortly: as §3
The next test relates to CCRF-CEM. As to the kind of experiment: Growth inhibitory activity against human lymphoblastic leukemia cells(CCRF-CEM). The test is classed as functional. The following applies: read-out: ID50 (the source's name). Put shortly:
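Log-phase human lymphoblastic leukemia CCRF-CEM cells grown in suspension culture. Compounds dissolved in Me2SO, final growth medium contained 5% Me2SO. Test solutions kept at 0-4 °C, protected from light, homogeneity checked by HPLC before testing. ID50 reported in ng/mL.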

The species entered for a further test is Mus musculus. In words: Male CDF1 hybrid treated mice out of seven which survived over 60 days after the treatment. The test is classed as functional. The procedure, abridged:
as §3

For another test, the species on record is Bos taurus. The description is as §1. The test is classed as functional. The procedure, abridged:
as §2

For test [3], the system named is P388. In words: Median survival time observed in P-388 cells infected male CDF1 hybrid mice after intraperitoneal administration at 125 ug/kg optimal dose. Format: functional, Mus musculus. The procedure, abridged:
as §3

Test [4] deals with P388. As to the kind of experiment: Percent increase in life span observed in P-388 cells infected male CDF1 hybrid mice after intraperitoneal administration at 125 ug/kg optimal dose. Format: functional, Mus musculus. The procedure, abridged: as §3
Test [5] concerns P388. In words: Percent increase in life span observed in P-388 cells infected male CDF1 hybrid mice after intraperitoneal administration at 900 ug/kg optimal dose. Format: functional, Mus musculus. The procedure, abridged:
as §3

Test [6] deals with P388. As to the kind of experiment: Median survival time observed in P-388 cells infected male CDF1 hybrid mice after intraperitoneal administration at 900 ug/kg optimal dose. The test is classed as functional, Mus musculus. Put shortly: as §3
Test [7] relates to P388. As to the kind of experiment: Percent increase in life span observed in P-388 cells infected male CDF1 hybrid mice after intraperitoneal administration at 1800 ug/kg optimal dose. Format: functional, Mus musculus. Put shortly: as §3
In test [8] the test system is P388. As to the kind of experiment: Median survival time observed in P-388 cells infected male CDF1 hybrid mice after intraperitoneal administration at 1800 ug/kg optimal dose. Format: functional, Mus musculus. Put shortly:
as §3

For test [9], the system named is P388. As to the kind of experiment: Percent increase in life span observed in P-388 cells infected male CDF1 hybrid mice after intraperitoneal administration at 600 ug/kg optimal dose. Format: functional, Mus musculus. The procedure, abridged: as §3
In test [10] the test system is P388. As to the kind of experiment: Median survival time observed in P-388 cells infected male CDF1 hybrid mice after intraperitoneal administration at 600 ug/kg optimal dose. Format: functional, Mus musculus. Put shortly:
as §3

≈ marks a conversion by molar mass, not a printed value. Starred links: 1 amine or outer side, 2 acyl side, 3 side chain; linkers in the order of their positions; H or OH if unused. Positions of bridges follow the written chain, without caps; N, C: chain ends. Non-standard residues stand in square brackets, D forms with d. Residues, ends and D or L forms follow the SMILES beside them. Chains are numbered I, II in the order given. Actinocin(1to9) = Cc1c2oc3c(C)ccc(C(=O)[*:2])c3nc-2c(C(=O)[*:1])c(N)c1=O; NMeV = CN[C@H](C(=O)O)C(C)C; Sar = CNCC(=O)O

Consider `Cc1nc2c(C(=O)N[C@H]3C(=O)N[C@H](C(C)C)C(=O)N4CCC[C@H]4C(=O)N(C)CC(=O)N(C)[C@@H](C(C)C)C(=O)O[C@H]3C)c3nc4c(C(=O)N[C@@H]5C(=O)N[C@H](C(C)C)C(=O)N6CCC[C@H]6C(=O)N(C)CC(=O)N(C)[C@@H](C(C)C)C(=O)O[C@@H]5C)cc(=O)c(C)c-4oc3c(C)c2o1`, for which the ΔTm in the test on Nucleic Acid is 1 °C.
`Cc1ccc(C(=O)N[C@@H]2C(=O)N[C@H](C(C)C)C(=O)N3CCC[C@H]3C(=O)N(C)CC(=O)N(C)[C@@H](C(C)C)C(=O)O[C@@H]2C)c2c1Oc1c(c(C(=O)N[C@@H]3C(=O)N[C@H](C(C)C)C(=O)N4CCC[C@H]4C(=O)N(C)CC(=O)N(C)[C@@H](C(C)C)C(=O)O[C@@H]3C)c3nc(-c4ccc(Cl)cc4Cl)c(=O)oc3c1C)N2`: the increase in lifespan (ILS) in the test on P388 [1] is recorded as 155%. Also, the MST in the test with P388 [2] was found to be 28 days. The IC50 in the test with CCRF-CEM was found to be 3.2 µg/mL (≈ 2.22 µM). In the test listed under Mus musculus, the Cures was 0.
Turning to `Cc1nc2c(C(=O)N[C@H]3C(=O)N[C@H](C(C)C)C(=O)N4CCC[C@H]4C(=O)N(C)CC(=O)N(C)[C@@H](C(C)C)C(=O)O[C@H]3C)c3c(c(C)c2o1)Oc1c(C)ccc(C(=O)N[C@@H]2C(=O)N[C@H](C(C)C)C(=O)N4CCC[C@H]4C(=O)N(C)CC(=O)N(C)[C@@H](C(C)C)C(=O)O[C@@H]2C)c1N3`, in the test with Nucleic Acid, the ΔTm is 0 °C.
`Cc1c2oc3c(C)ccc(C(=O)N[C@@H]4C(=O)N[C@H](C(C)C)C(=O)N5CCC[C@H]5C(=O)N(C)CC(=O)N(C)[C@@H](C(C)C)C(=O)O[C@@H]4C)c3nc-2c(C(=O)N[C@@H]2C(=O)N[C@H](C(C)C)C(=O)N3CCC[C@H]3C(=O)N(C)CC(=O)N(C)[C@@H](C(C)C)C(=O)O[C@@H]2C)c(N)c1=O` [DACTINOMYCIN] (I: T[dV]P[Sar][NMeV] / II: T[dV]P[Sar][NMeV]; ester I:1-I:C, II:1-II:C; linker I:N-II:N via Actinocin(1to9)): the ΔTm in the test listed under Bos taurus was 7.1 °C. Besides, the MST in the test with P388 [3] turned out to be 26 days. This compound also yielded an ILS with P388 [4] of 136%. In addition, the IC50 in the test with CCRF-CEM came out at 0.04 µg/mL (≈ 0.0319 µM). In addition, the Cures in the test filed under Mus musculus is on record as 1.
Regarding `Cc1ccc(C(=O)N[C@@H]2C(=O)N[C@H](C(C)C)C(=O)N3CCC[C@H]3C(=O)N(C)CC(=O)N(C)[C@@H](C(C)C)C(=O)O[C@@H]2C)c2c1Oc1c(c(C(=O)N[C@@H]3C(=O)N[C@H](C(C)C)C(=O)N4CCC[C@H]4C(=O)N(C)CC(=O)N(C)[C@@H](C(C)C)C(=O)O[C@@H]3C)c3nc(-c4ccccc4)oc3c1C)N2`, the IC50 with CCRF-CEM was 9 µg/mL (≈ 6.7 µM). In the test filed under Mus musculus, this compound showed a Cures of 0. Besides, in the test with P388 [5], the increase in lifespan (ILS) is recorded as 109%. Besides, the MST with P388 [6] was found to be 23 days.
Compound `Cc1nc2c(C(=O)N[C@@H]3C(=O)N[C@H](C(C)C)C(=O)N4CCC[C@H]4C(=O)N(C)CC(=O)N(C)[C@@H](C(C)C)C(=O)O[C@@H]3C)c3c(c(C)c2o1)Oc1c(C)ccc(C(=O)N[C@@H]2C(=O)N[C@H](C(C)C)C(=O)N4CCC[C@H]4C(=O)N(C)CC(=O)N(C)[C@@H](C(C)C)C(=O)O[C@@H]2C)c1N3` had an ILS in the test on P388 [1] of 91%. In the test with P388 [2], this compound showed an MST of 21 days. Also, the IC50 in the test with CCRF-CEM is 2.9 µg/mL (≈ 2.26 µM). This compound also yielded a Cures in the test listed under Mus musculus of 0.
`Cc1ccc(C(=O)N[C@@H]2C(=O)N[C@H](C(C)C)C(=O)N3CCC[C@H]3C(=O)N(C)CC(=O)N(C)[C@@H](C(C)C)C(=O)O[C@@H]2C)c2c1Oc1c(c(C(=O)N[C@@H]3C(=O)N[C@H](C(C)C)C(=O)N4CCC[C@H]4C(=O)N(C)CC(=O)N(C)[C@@H](C(C)C)C(=O)O[C@@H]3C)c3nc(-c4c(F)c(F)c(F)c(F)c4F)oc3c1C)N2` registered an ILS with P388 [7] of 72%. Further, in the test with CCRF-CEM, the IC50 stood at 12.5 µg/mL (≈ 8.72 µM). This compound displayed a Cures in the test listed under Mus musculus of 0. This compound also had an MST in the test on P388 [8] of 19 days.
In the test on P388 [9], `Cc1ccc(C(=O)N[C@@H]2C(=O)N[C@H](C(C)C)C(=O)N3CCC[C@H]3C(=O)N(C)CC(=O)N(C)[C@@H](C(C)C)C(=O)O[C@@H]2C)c2c1Oc1c(c(C(=O)N[C@@H]3C(=O)N[C@H](C(C)C)C(=O)N4CCC[C@H]4C(=O)N(C)CC(=O)N(C)[C@@H](C(C)C)C(=O)O[C@@H]3C)c3nc(-c4cccc(Cl)c4)c(=O)oc3c1C)N2` showed an ILS of 164%. In addition, the IC50 in the test with CCRF-CEM came out at 1.6 µg/mL (≈ 1.14 µM). In the test filed under Mus musculus, this compound registered a Cures of 0. The MST with P388 [10] worked out at 29 days.
Regarding `CCCCCCc1nc2c(C(=O)N[C@@H]3C(=O)N[C@H](C(C)C)C(=O)N4CCC[C@H]4C(=O)N(C)CC(=O)N(C)[C@@H](C(C)C)C(=O)O[C@@H]3C)c3c(c(C)c2oc1=O)Oc1c(C)ccc(C(=O)N[C@@H]2C(=O)N[C@H](C(C)C)C(=O)N4CCC[C@H]4C(=O)N(C)CC(=O)N(C)[C@@H](C(C)C)C(=O)O[C@@H]2C)c1N3`, in the test on P388 [1], the ILS is reported as 127%. This compound had an MST in the test on P388 [2] of 25 days. Also, in the test with CCRF-CEM, the IC50 worked out at 2.08 µg/mL (≈ 1.51 µM). This compound registered a Cures in the test listed under Mus musculus of 0.
